From ChEMBL document CHEMBL1122869, “Substituted benzamides with conformationally restricted side chains. 1. Quinolizidine derivatives as selective gastric prokinetic agents” (1985)

Tests used:
Rattus norvegicus [1] = assay: Tested for stimulation of intragastric pressure in rat on sc administration; range 1-50 mg/kg; format: functional
Method in brief: (§1)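 Male Wistar rats (200-500 g) with chronic gastric fistula, fasted overnight and restrained in Bollman cages. Only animals with basal motility <4 mmHg mean amplitude were used. Pressure waves were recorded via the fistula through a transducer over four 10-min periods before and after sc dosing, and the mean motility index was derived from them. Usually four groups of 10 rats received graded doses or vehicle.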

Rattus norvegicus [2] = assay: Tested for stimulation of intragastric pressure in ra0t on sc administration; range 1-50 mg/kg
Mus musculus = assay: Tested for anti-apomorphine climbing activity in mouse on sc administration
Rattus norvegicus [3] = assay: Tested for stimulation of intragastric pressure in rat on sc administration; format: functional; method in brief: as §1
Rattus norvegicus [4] = assay: Tested for stimulation of intragastric pressure in rat on sc administration; range 1-10 mg/kg; format: functional; method in brief: as §1
[5] = Rattus norvegicus, read-out: ED50
[6] = Mus musculus, sc, read-out: ED50

## COc1cc(N)c(Cl)cc1C(=O)NC1CCC2CCCCN2C1 (configuration not stated)
Rattus norvegicus [1]
  ED50: 1 mg/kg

## COc1cc(N)c(Cl)cc1C(=O)NC1CCCN2CCCCC12 (configuration not stated)
Rattus norvegicus [2]
  ED50: 1 mg/kg

## COc1cc(N)c(Cl)cc1C(=O)NC1CCCN2CCCCC12 (stereo in doubt; 2a)
Rattus norvegicus [1]
  ED50: 1 mg/kg
Mus musculus
  ED50: >50 mg/kg

## COc1cc(N)c(Cl)cc1C(=O)NC1CCCN2CCCCC12 (stereo in doubt; 2b)
Rattus norvegicus [1]; [5]
  ED50: > 50 mg/kg
Mus musculus
  ED50: 0.4 mg/kg

## COc1cc(N)c(Cl)cc1C(=O)NC1CCC2CCCCN2C1 (stereo in doubt; 2c)
Rattus norvegicus [1]; [5]
  ED50: 1 mg/kg
Mus musculus
  ED50: 12 mg/kg

## COc1cc(N)c(Cl)cc1C(=O)NC1CCN2CCCCC2C1 (stereo in doubt; 2e)
Rattus norvegicus [3]
  ED50: 4 mg/kg
Mus musculus
  ED50: 7 mg/kg

## COc1cc(N)c(Cl)cc1C(=O)NC1CCN2C(C)CCCC2C1 (stereo in doubt; 2f) [BRL-20627]
Rattus norvegicus [1]; [5]
  ED50: 1 mg/kg
Mus musculus
  ED50: >50 mg/kg

## COc1cc(N)c(Cl)cc1C(=O)NC1CCN2CCCCC2C1 (stereo in doubt; 2g)
Rattus norvegicus [3]
  ED50: 0.8 mg/kg
Mus musculus
  ED50: 25 mg/kg

## COc1cc(N)c(Cl)cc1C(=O)NC1CCC2CCCCN2C1 (stereo in doubt; form 1)
Mus musculus
  ED50: 10 mg/kg
Rattus norvegicus [4]
  ED50: 1 mg/kg

## COc1cc(N)c(Cl)cc1C(=O)NC1CCN2C(C)CCCC2C1 (stereo in doubt; form 1) [BRL-20627]
Rattus norvegicus [3]; [5]
  ED50: 0.8 mg/kg
Mus musculus; [6]
  ED50: 25 mg/kg

## COc1cc(N)c(Cl)cc1C(=O)NC1CCC2CCCCN2C1 (stereo in doubt; form 2)
Mus musculus; [6]
  ED50: 10 mg/kg
Rattus norvegicus [4]; [5]
  ED50: 1 mg/kg

## COc1cc(N)c(Cl)cc1C(=O)NC1CCN2C(C)CCCC2C1 (stereo in doubt; form 2) [BRL-20627]
Rattus norvegicus [3]
  ED50: 0.8 mg/kg
Mus musculus
  ED50: 25 mg/kg

## COc1cc(N)c(Cl)cc1C(=O)NC1CCN2C(C)CCCC2C1 (configuration not stated) [BRL-20627]
Rattus norvegicus [1]
  ED50: 1 mg/kg

## CCN(CC)CCNC(=O)c1cc(Cl)c(N)cc1OC [METOCLOPRAMIDE]
Rattus norvegicus [3]
  ED50: 1 mg/kg
Rattus norvegicus [3]; [5]
  ED50: 1 mg/kg
Mus musculus
  ED50: 0.75 mg/kg
Mus musculus; [6]
  ED50: 0.75 mg/kg
